Compound activity deposited in PubChem BioAssay by several laboratories.
Most compounds without a hit are left out; they make up all but 4.2% or so of the library.
SENP1 inh – human SENP1 catalytic domain inhibitors, primary screen, biochemical, FRET, uHTS | AID 624204, 2012 | Sentrin-specific protease 1 (Homo sapiens), Q9P0U3 | inhibition, % at 10 µM | recombinant SENP1 catalytic domain, CyPet-SUMO1-YPet FRET cleavage | 0.21% of 360,000 active;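 active means inhibition at least 30% at 10 µM, raw YFP signal under a set limit, fluorescence ratio 0.5 to 1.5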;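 further: 0% = enzyme with DMSO and 100% = no enzyme wells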
Target sequence (Q9P0U3 419-644 limits assumed): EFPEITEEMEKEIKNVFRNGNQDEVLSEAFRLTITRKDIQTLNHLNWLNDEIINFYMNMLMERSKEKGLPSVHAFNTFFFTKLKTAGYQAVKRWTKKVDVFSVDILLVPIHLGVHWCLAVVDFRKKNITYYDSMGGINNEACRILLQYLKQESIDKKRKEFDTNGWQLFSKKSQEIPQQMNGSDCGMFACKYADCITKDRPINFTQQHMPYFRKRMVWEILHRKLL
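Compound: 10 µM single point, 0.5% DMSO; Test system: hSENP1 catalytic domain, recombinant; Timing: 50 min reaction at room temperature; Technique: FRET, CFP and YFP emission; Control set: no-enzyme wells low, DMSO-plus-enzyme wells high control.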
Fh CTSL1 inh – Fasciola hepatica cathepsin L1 inhibitors, primary screen, counter-screen for PFM18AAP inhibitor project, biochemical, QFRET, fluorogenic peptide substrate; inhibition, % at 5.96 µM; 0.49% of 300,000 active; recombinant F. hepatica cathepsin L1, Z-Leu-Arg-MCA fluorescence;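 active means inhibition above the mean of all tested compounds plus 3 SD, set per screening campaign, cut at about 17% in these data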;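 further: 0% = plate median of test compound wells and 100% = 1 µM Z-Phe-Ala-diazomethylketone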
FXN GAA850 act – FXN promoter activators, primary screen, cell-based, luciferase luminescence, HEK293 lucGAA850; HEK293 lucGAA850 FXN promoter luciferase reporter, 24 h; percent of 10 µM SAHA response; activation, % at 6 µM; 0.56% of 360,000 active; AID 540364, 2011;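 active means activation above the average of all compounds screened plus 3 SD, cutoff fixed separately per campaign, cut at about 7.5% in these data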;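 further: 0% = DMSO wells and 100% = 10 µM SAHA wells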
AHR act – AHR activators, primary screen, cell-based, luminescence, luciferase reporter, human | Aryl hydrocarbon receptor (Homo sapiens), P35869 | AHR-responsive luciferase reporter cells | activation, % at 5 µM | 2.5% of 320,000 active | AID 2796, 2010; in the data active means activation above about 47%;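 further: 0% = vehicle wells and 100% = reference agonist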
M18AAP inhibitor – PfM18AAP inhibitors, malaria aminopeptidase, primary screen, biochemical, QFRET, recombinant enzyme | H-Glu-NHMec fluorogenic cleavage | 1.2% of 290,000 active | M18 aspartyl aminopeptidase (Plasmodium falciparum 3D7) | inhibition, % at 7.35 µM;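 active means inhibition above the campaign mean inhibition over all tested compounds plus 3 SD, cut at about 28% in these data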;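 further: 0% = plate median of test compound wells and 100% = 2 mM ZnCl2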
HDAC3 inhib – HDAC3 deacetylase inhibitors, primary screen, biochemical, fluorescence, cell-free homogeneous; inhibition, % at 8.3 µM; recombinant HDAC3, fluorogenic peptide/trypsin coupled; 0.15% of 320,000 active; AID 2718, 2010; Histone deacetylase 3 (Homo sapiens), O15379; in the data active means inhibition above about 26%, passing the limit was not always enough
Target sequence (O15379 whole entry, looked up): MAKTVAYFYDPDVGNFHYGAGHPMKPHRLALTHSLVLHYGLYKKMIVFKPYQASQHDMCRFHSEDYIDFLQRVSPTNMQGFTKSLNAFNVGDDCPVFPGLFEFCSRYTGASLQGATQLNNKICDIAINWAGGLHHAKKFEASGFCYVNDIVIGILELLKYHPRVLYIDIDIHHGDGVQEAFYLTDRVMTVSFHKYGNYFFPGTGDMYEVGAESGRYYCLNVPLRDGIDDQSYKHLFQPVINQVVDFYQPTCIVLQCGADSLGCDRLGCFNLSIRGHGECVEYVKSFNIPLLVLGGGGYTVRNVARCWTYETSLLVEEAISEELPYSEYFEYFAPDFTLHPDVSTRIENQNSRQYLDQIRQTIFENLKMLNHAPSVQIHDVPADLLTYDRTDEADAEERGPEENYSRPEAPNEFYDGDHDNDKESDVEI
GAA30 FXN cntr – GAA30 FXN promoter activators, confirmation, counter-screen for GAA850 frataxin promoter activator project, cell-based, luminescence, HEK293, lucGAA30, triplicate. shares compounds with FXN GAA850 act. HEK293 lucGAA30 FXN promoter luciferase, 24 h; DMSO = 0%, 5 µM ipriflavone = 100%. activation, % at 6 µM. 66% of 1,900 active. AID 588350, 2011;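 active means mean activation above the mean of solvent-only control wells plus 3 SD, cut at about 22% in these data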;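 further: counterscreen of GAA850 promoter hits where activity marks nonselective or luminescence artifacts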
GAA850 confirm – FXN GAA850 promoter activators in reporter cells, confirmation, cell-based, luminescence, HEK293 lucGAA850, triplicate. shares compounds with FXN GAA850 act. HEK293 lucGAA850 FXN promoter luciferase reporter, 24 h; 100% = activation by SAHA. activation, % at 6 µM. 86% of 1,900 active. AID 588351, 2011;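 active means mean activation above a set limit taken from the primary screen, cut at about 8% in these data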;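 further: 0% = DMSO wells and 100% = 10 µM SAHA wells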
Active calls of the source: *; nt = no result given.

SMILES | SENP1 inh | Fh CTSL1 inh | FXN GAA850 act | AHR act | M18AAP inhibitor | HDAC3 inhib | GAA30 FXN cntr | GAA850 confirm
COc1ccc2ccc3c(c2c1)N=CC1(O3)N(C)c2ccccc2C1(C)C (centres undefined) | -64.2 | -3.9 | 2.9 | 6.6 | 5.9 | -5.6 | nt | nt
NC(=O)N/N=C/c1cn(-c2ccccc2)nc1-c1cccnc1 | nt | 4.3 | nt | 38.9 | -2.6 | 1.9 | nt | nt
COc1cccc(-n2cnc3sc(C)c(C)c3c2=O)c1 | 2.9 | -4.2 | 9.3* | -0.2 | -3.0 | 1.4 | 59.3* | 23.7*
O=C(Cc1ccccc1F)Nc1cccc2cccnc12 | 0.7 | -2.3 | 1.9 | 2.9 | 1.3 | 1.3 | nt | nt
CC(C)c1ccc(S(=O)(=O)N2CCN(C(=O)C3CCN(C(=O)c4ccc(F)cc4)CC3)CC2)cc1 | -1.7 | -2.4 | -0.3 | 0.1 | 1.8 | -0.5 | nt | nt
CCOC(=O)/C(C#N)=C/Nc1ccccc1OC | 3.0 | 2.6 | 8.0* | 4.5 | -1.5 | 5.2 | 91.8* | 28.5*
O=C(O)CC/C(=N\NC(=O)c1ccccc1)c1cccs1 | -28.2 | 1.1 | 6.4 | 5.9 | -13.9 | 2.8 | nt | nt
O=C1Nc2ccc(Br)cc2/C1=C/C(=O)c1ccc2c(c1)OCO2 | -3.6 | -2.9 | 11.4* | 69.9* | 25.8 | 9.5 | 13.7 | 9.9*
Cn1c(=O)c(/C=C/c2ccccc2)nc2ccccc21 | -26.1 | -1.4 | 8.1* | 53.1* | -2.8 | -2.1 | 126.9* | 50.1*
CCCc1cc(=O)[nH]c(SCC(=O)Nc2cc(S(=O)(=O)N3CCCCC3)ccc2Cl)n1 | -4.9 | nt | 0.0 | nt | nt | nt | nt | nt
CCC(=O)Nc1cccc(NC(=S)NC(=O)c2cc3ccccc3o2)c1 | 2.1 | -1.5 | 8.0* | 9.2 | 2.6 | 8.9 | 106.2* | 34.3*
CC(C)(C)C(=O)NC(=S)NNC(=O)c1ccc(Cl)cc1Cl | 0.6 | -5.2 | 0.2 | 2.9 | 0.1 | -2.6 | nt | nt
Cc1nn(-c2ccc(F)cc2)c2sc(C(=O)N3CCCCCC3)cc12 | 1.7 | -2.8 | 0.8 | 28.1 | 0.5 | 3.8 | nt | nt
O=c1cc(CSc2nnc(Nc3ccccc3F)s2)nc2sccn12 | -1.3 | 3.3 | 2.4 | 15.9 | 1.4 | 2.7 | nt | nt
O=C(/C=C\c1ccc(-c2ccccc2)o1)c1ccccc1 | -24.0 | 66.2* | 11.7* | 22.6 | -10.4 | -5.2 | 67.4* | 27.1*
CCOc1nc(C)ccc1-c1noc(-c2ccco2)n1 | -1.9 | 1.9 | 7.7* | -2.1 | -8.5 | -0.4 | 53.4* | 18.1*
CS(=O)(=O)c1ccc(S(=O)CC(=O)OCc2ccccc2)c([N+](=O)[O-])c1 (centres undefined) | 2.7 | nt | 95.3* | nt | 10.7 | nt | -91.1 | -16.9
CCCc1cc(C(=O)Nc2cccc(Cl)c2)no1 | 0.7 | 2.1 | -0.3 | -2.2 | -6.8 | -3.3 | nt | nt
O=C(Nc1ccc(F)cc1)Nc1ccc(N2CCOCC2)c2nonc12 | 1.6 | 7.5 | 8.2* | 9.3 | 0.3 | 0.8 | 102.8* | 31.8*
Nc1nc2ccccc2cc1-c1cccs1 | 0.0 | -3.5 | 7.8* | 6.5 | 1.8 | -28.8 | 90.5* | 34.2*
O=S1(=O)N=C(Nc2ccc(N3CCOCC3)c(Cl)c2)c2ccccc21 | 0.4 | -2.0 | 8.4* | 8.9 | -1.1 | -1.2 | 103.2* | 33.7*
Cc1c(C(=O)N2CCc3ccccc32)oc2c1C(=O)CC(C)(C)C2 | 1.5 | nt | 11.1* | nt | -0.5 | nt | 113.4* | 40.1*
COc1ccc(Nc2nc(N)nc(CSC(=S)N3CCCCC3)n2)cc1 | -0.9 | 2.4 | 8.2* | 16.8 | -12.0 | -0.9 | 69.3* | 22.8*
Cn1c(=O)cc(OCC(=O)NC2CCCCC2)c2ccccc21 | 3.6 | -1.2 | 2.2 | 8.8 | -0.5 | 9.5 | nt | nt
CCOC(=O)c1c(C)n(-c2ccc(C)cc2)c2c(CC(C)=O)c(Br)c(OC)c(O)c12 | 3.3 | -1.2 | 0.9 | -0.2 | 1.1 | 5.8 | nt | nt
SMILES | SENP1 inh | Fh CTSL1 inh | FXN GAA850 act | AHR act | M18AAP inhibitor | HDAC3 inhib | GAA30 FXN cntr | GAA850 confirm
CS(=O)(=O)c1nc(-c2ccc(F)cc2)cc(C(F)(F)F)n1 | 2.2 | nt | 39.3* | nt | -5.4 | nt | 23.5* | 70.9*
O=C(NC(=S)Nc1cccnc1Cl)c1ccco1 | 0.7 | -4.9 | 7.8* | 13.8 | -4.8 | 3.7 | 63.5* | 20.4*
OC1CNc2c(ccc3ccccc23)C1 (centres undefined) | -3.6 | nt | 1.8 | nt | nt | nt | nt | nt
CCOC(=O)CS(=O)(=O)c1nc(-c2ccccc2)cc(C(F)(F)F)n1 | -0.1 | 0.6 | 11.0* | -2.0 | -22.6 | -2.0 | -54.3 | -23.4
C=CCC[C@H](Cc1ccc(F)cc1)C(=O)OC[C@H](Cc1c[nH]c2ccccc12)NC(=O)[C@@H](CC=C)CC(=O)N[C@H](CO)Cc1ccccc1 | -0.8 | nt | -10.2 | -0.2 | nt | 20.6 | nt | nt
O=C(N/N=C/c1ccccn1)c1ccc(Cl)c(Cl)c1 | -1.3 | 9.2 | 9.1* | 7.5 | -5.2 | 0.8 | -108.1 | -30.0
O=C1CSc2ccc(C(=O)NCCC3=CCCCC3)cc2N1 | -0.8 | -4.2 | 7.8* | 7.1 | -11.9 | 0.0 | 76.5* | 24.0*
Cc1nnc(SCC(=O)NC2(C#N)CCCCC2)n1N | 1.0 | nt | 0.1 | nt | nt | nt | nt | nt
C=CC(=O)Oc1ccc(N2Cc3ccccc3C2=O)cc1 | 3.3 | -12.5 | 8.0* | -2.1 | nt | -4.3 | 31.9* | 4.5
COC1(NC(=O)c2ccccc2)C(C)=CC(=O)C=C1C | -0.4 | -3.5 | 2.0 | -3.5 | -12.8 | -1.1 | nt | nt
Cc1nnc(Cl)c2nn(-c3ccccc3F)c(C)c12 | 2.2 | 3.1 | 13.4* | -1.6 | -1.1 | 1.3 | 8.3 | 6.6
CC(C)Cc1ccc(-c2cc3nc(NCC4CC4)ccn3n2)cc1 | -14.0 | nt | 4.1 | nt | nt | nt | nt | nt
O=C(N/N=C\c1ccc([N+](=O)[O-])o1)c1cncc(Br)c1 | 0.7 | 6.0 | 1.8 | 34.5 | 13.9 | -2.1 | nt | nt
Cc1nc([N+](=O)[O-])c(Br)n1CC(=O)c1ccc2ccccc2c1 | -0.1 | -2.1 | 24.5* | 3.1 | -7.0 | 5.0 | 327.8* | 117.7*
